Measured values taken from ChEMBL document CHEMBL2390839, “Di-alkylated paromomycin derivatives: targeting the membranes of gram positive pathogens that cause skin infections” (Bioorg Med Chem, 2013).
Values after ≈ are worked out from the molar mass of the structure shown. Active and inactive are the calls of the source. The rule behind the calls is not given here. Non-standard residues stand in square brackets, D forms with d. Residues, ends and D or L forms follow the SMILES beside them. *: point of attachment. NHCH2CH2OH = OCCN*; For = O=C*

Experiments:
[1] = Ratio of gramicidin D activity to compound activity for hemolysis of rat RBC up to 256 ug/mL after 1 hrs; assay type: ADME, cell-based; conditions: erythrocyte
[2] = tested on: Staphylococcus aureus; experiment: Antibacterial activity against Staphylococcus aureus Cowan ATCC 12598 assessed as growth inhibition after 24 hrs by MTT assay; assay type: functional; conditions: Cowan ATCC 12598, 24 h
Procedure, shortened: (§1)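 Starter cultures grown 24 h at 37 °C, 5% CO2, aerobic, then diluted in fresh medium to OD600 0.004. Twofold serial dilutions from 64 µg/mL, 24 h incubation. MTT (1 mg/mL solution) added, then 2 h at 37 °C. MIC = lowest concentration with no visible growth. Two independent experiments, each in triplicate.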

[3] = tested on: Staphylococcus aureus; experiment: Antibacterial activity against Staphylococcus aureus NCTC 6571 assessed as growth inhibition after 24 hrs by MTT assay; assay type: functional; conditions: NCTC 6571, 24 h; procedure, shortened: as §1
[4] = Hemolytic activity in rat RBC assessed as hemoglobin release at 32 ug/mL after 1 hr by microplate reader analysis relative to control; assay type: ADME, cell-based, Erythrocyte; conditions: red blood cells (RBC), read-out: Activity
Procedure, shortened: (§2)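 Rat RBCs (2% w/w) were exposed to compound for 1 h at 37 °C, 5% CO2, using twofold dilutions from 256 µg/mL. PBS served as the negative control and 1% w/v Triton X-100 as the 100% lysis control. After centrifugation (2000 rpm, 10 min), supernatant absorbance was read at 550 nm and expressed as % hemoglobin release relative to Triton. Assays were run in triplicate, averaged over blood from at least two rats.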

[5] = Hemolytic activity in rat RBC assessed as hemoglobin release at 256 ug/mL after 1 hr by microplate reader analysis relative to control; assay type: ADME, cell-based, Erythrocyte; conditions: red blood cells (RBC), read-out: Activity; procedure, shortened: as §2
[6] = Antibacterial activity against biofilm-positive Staphylococcus epidermidis RP62A ATCC 35984 assessed as growth inhibition after 24 hrs by MTT assay; assay type: functional; conditions: ATCC 35984, 24 h
Procedure, shortened: (§3)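 Starter cultures were grown 24 h at 37 °C, 5% CO2, aerobic, then diluted in fresh medium to OD600 0.004. Twofold serial dilutions started at 64 µg/mL. After 24 h of incubation, MTT (1 mg/mL solution) was added and plates were incubated 2 h more at 37 °C. MIC was taken as the lowest concentration with no growth. Two independent experiments were run, each in triplicate.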

[7] = Hemolytic activity in rat RBC assessed as hemoglobin release at 64 ug/mL after 1 hr by microplate reader analysis; assay type: ADME, cell-based; conditions: erythrocyte
Procedure, shortened: (§4)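 Rat RBCs (2% w/w) incubated 1 h at 37 °C, 5% CO2 with twofold dilutions starting at 256 µg/mL. PBS served as negative control and 1% w/v Triton X100 as the 100% lysis control. After centrifugation (2000 rpm, 10 min), supernatant absorbance read at 550 nm. Hemoglobin release expressed as % of Triton. Triplicates, with blood from at least two rats.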

[8] = Antibacterial activity against Streptococcus pyogenes serotype M3 assessed as growth inhibition after 24 hrs by MTT assay; assay type: functional; procedure, shortened: as §3
[9] = tested on: Streptococcus pyogenes; experiment: Antibacterial activity against glossy colony producing Streptococcus pyogenes assessed as growth inhibition after 24 hrs by MTT assay; assay type: functional; procedure, shortened: as §3
[10] = tested on: Streptococcus pyogenes; experiment: Antibacterial activity against Streptococcus pyogenes MGAS9429 assessed as growth inhibition after 24 hrs by MTT assay; assay type: functional; conditions: MGAS9429, 24 h; procedure, shortened: as §3
[11] = tested on: Streptococcus pyogenes; experiment: Antibacterial activity against Streptococcus pyogenes serotype M24 assessed as growth inhibition after 24 hrs by MTT assay; assay type: functional; conditions: serotype M24, 24 h; procedure, shortened: as §3
[12] = Antibacterial activity against Streptococcus pyogenes serotype M5 assessed as growth inhibition after 24 hrs by MTT assay; assay type: functional; procedure, shortened: as §3
[13] = tested on: Staphylococcus aureus; experiment: Antibacterial activity against methicillin-resistant Staphylococcus aureus assessed as growth inhibition after 24 hrs by MTT assay; assay type: functional; procedure, shortened: as §1
[14] = Hemolytic activity in rat RBC assessed as hemoglobin release at 128 ug/mL after 1 hr by microplate reader analysis; assay type: ADME, cell-based; conditions: erythrocyte; procedure, shortened: as §2
[15] = tested on: Staphylococcus epidermidis; experiment: Antibacterial activity against biofilm-negative Staphylococcus epidermidis ATCC 12228 assessed as growth inhibition after 24 hrs by MTT assay; assay type: functional; conditions: ATCC 12228, 24 h; procedure, shortened: as §3
[16] = Hemolytic activity in rat RBC assessed as hemoglobin release at 16 ug/mL after 1 hr by microplate reader analysis relative to control; assay type: ADME, cell-based, Erythrocyte; conditions: red blood cells (RBC), read-out: Activity; procedure, shortened: as §2
[17] = tested on: Streptococcus pyogenes; experiment: Antibacterial activity against Streptococcus pyogenes serotype M1T1 assessed as growth inhibition after 24 hrs by MTT assay; assay type: functional; conditions: serotype M1T1, 24 h; procedure, shortened: as §3
[18] = Antibacterial activity against Streptococcus pyogenes serotype M2 assessed as growth inhibition after 24 hrs by MTT assay; assay type: functional; procedure, shortened: as §3
[19] = tested on: Streptococcus pyogenes; experiment: Antibacterial activity against Streptococcus pyogenes serotype T5 assessed as growth inhibition after 24 hrs by MTT assay; assay type: functional; conditions: serotype T5, 24 h; procedure, shortened: as §3
[20] = tested on: Streptococcus pyogenes; experiment: Antibacterial activity against Streptococcus pyogenes JRS75 assessed as growth inhibition after 24 hrs by MTT assay; assay type: functional; conditions: JRS75, 24 h; procedure, shortened: as §3
[21] = Hemolytic activity in rat RBC assessed as hemoglobin release at 2 ug/mL after 1 hr by microplate reader analysis relative to control; assay type: ADME, cell-based, Erythrocyte; conditions: red blood cells (RBC), read-out: Activity; procedure, shortened: as §4
[22] = tested on: Staphylococcus epidermidis; experiment: Antibacterial activity against Staphylococcus epidermidis ATCC 12228 assessed as cell surface wrinkling at 1 ug/mL after 1 hr by scanning electron microscopic analysis; assay type: functional, organism-based
Procedure, shortened: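 S. epidermidis ATCC12228 grown 4 h at 37 °C, aerobic, to OD600 0.2. Cells washed in PBS pH 7.4 and resuspended to OD600 1.0. Treated with 1 µg/mL for 1 h at 37 °C, then diluted twofold. Washed, fixed overnight at 4 °C in 2.5% glutaraldehyde/PBS, dehydrated through graded ethanol, vacuum-dried, Pd-Au coated and imaged by SEM. Compared against untreated cells.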

| Compound | MIC [2] [µg/mL] | MIC [3] [µg/mL] | hemolysis at 1 h, 256 ug/mL [5] [%] | MIC [6] [µg/mL] | Activity [7] | MIC [8] [µg/mL] | MIC [9] [µg/mL] | MIC [10] [µg/mL] | MIC [11] [µg/mL] | MIC [12] [µg/mL] | MIC [13] [µg/mL] | MIC [15] [µg/mL] | MIC [17] [µg/mL] | MIC [18] [µg/mL] | MIC [19] [µg/mL] | MIC [20] [µg/mL] | other results |
| --- | --- | --- | --- | --- | --- | --- | --- | --- | --- | --- | --- | --- | --- | --- | --- | --- | --- |
| CCCCCCCSC[C@H]1O[C@H](O[C@H]2[C@H](O[C@@H]3O[C@H](CSCCCCCCC)[C@@H](O[C@H]4O[C@@H](CN)[C@@H](O)[C@H](O)[C@H]4N)[C@H]3O)[C@@H](O)[C@H](N)C[C@@H]2N)[C@H](N)[C@@H](O)[C@@H]1O | 16 (≈ 19 µM) | 8 (≈ 9.48 µM) | 30.4 | 4 (≈ 4.74 µM) | Toxic | 2 (≈ 2.37 µM) | 4 (≈ 4.74 µM) | 4 (≈ 4.74 µM) | 4 (≈ 4.74 µM) | 4 (≈ 4.74 µM) | 16 (≈ 19 µM) | 4 (≈ 4.74 µM) | 4 (≈ 4.74 µM) | 2 (≈ 2.37 µM) | 4 (≈ 4.74 µM) | 4 (≈ 4.74 µM) | Ratio [1]: 2; hemolysis at 1 h, 32 ug/mL [4]: 3.6%; Activity [14]: Toxic; hemolysis at 1 h, 16 ug/mL [16]: 0% |
| CC(C)C[C@@H](NC(=O)[C@H](C)NC(=O)CNC(=O)[C@@H](NC=O)C(C)C)C(=O)N[C@@H](C)C(=O)N[C@@H](C(=O)N[C@H](C(=O)N[C@@H](C(=O)N[C@@H](Cc1c[nH]c2ccccc12)C(=O)N[C@H](CC(C)C)C(=O)N[C@@H](Cc1c[nH]c2ccccc12)C(=O)N[C@H](CC(C)C)C(=O)N[C@@H](Cc1c[nH]c2ccccc12)C(=O)N[C@H](CC(C)C)C(=O)N[C@@H](Cc1c[nH]c2ccccc12)C(=O)NCCO)C(C)C)C(C)C)C(C)C [GRAMICIDIN D] (For-VGA[dL]A[dV]V[dV]W[dL]W[dL]W[dL]W-NHCH2CH2OH) | > 64 | 32 (≈ 17 µM) | < 60 | 2 (≈ 1.06 µM) | Toxic | < 0.5 | 16 (≈ 8.5 µM) | > 64 | < 0.5 | < 0.5 | 64 (≈ 34 µM) | 8 (≈ 4.25 µM) | < 0.5 | < 0.5 | 2 (≈ 1.06 µM) | < 0.5 | hemolysis at 1 h, 2 ug/mL [21]: 2.4% |
| NC[C@@H]1O[C@H](O[C@H]2[C@@H](O)[C@H](O[C@@H]3[C@@H](O)[C@H](N)C[C@H](N)[C@H]3O[C@H]3O[C@H](CO)[C@@H](O)[C@H](O)[C@H]3N)O[C@@H]2CO)[C@H](N)[C@@H](O)[C@@H]1O [PAROMOMYCIN] | 16 (≈ 26 µM) | > 64 | – | > 64 | – | 32 (≈ 52 µM) | 64 (≈ 104 µM) | > 64 | 64 (≈ 104 µM) | 32 (≈ 52 µM) | > 64 | 2 (≈ 3.25 µM) | 64 (≈ 104 µM) | 64 (≈ 104 µM) | 16 (≈ 26 µM) | 64 (≈ 104 µM) | Activity [22]: Active |
